{"source": "paper PMC8562596", "about": "(Biochemistry, 2016)", "key": {"HeLa cells [1]": {"test_system": "HeLa cells", "assay": "Apparent endosomal escape efficiency", "format": "cell-based", "settings": "for Apparent Endosomal Escape (γ, %): γ=(MFI^NF/MFI^Rho) of CPP over that of CPP 1 ×100%, 5 μM, 2 h", "outline": "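HeLa cells were seeded at 1.5 × 10^5 per well and grown overnight, then given 5 μM peptide for 2 h at 37 °C in medium. Separate peptide preparations were labelled with pH-sensitive naphthofluorescein or with rhodamine B through a miniPEG linker. Cells were DPBS-washed, trypsinised, pelleted and resuspended in DPBS for flow cytometry. NF used 633-nm excitation (APC channel) and Rho used 561-nm excitation (PE channel). γ is the NF/Rho mean-fluorescence ratio normalised to the reference peptide.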"}, "[2]": {"settings": "determined by fluorescence correlation spectroscopy; ref [42]; cited from earlier work"}, "[3]": {"assay": "Calcein release from LUVs", "settings": "20 μM peptide (Triton X-100 at 1%), over a 30-min period; Triton X-100 = 100%", "outline": "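Large unilamellar vesicles with a lipid composition mimicking the late endosomal membrane were loaded with the small-molecule dye calcein. They were then exposed to the cyclic peptide, and release of calcein from the vesicles was followed.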"}, "HeLa cells [4]": {"test_system": "HeLa cells", "settings": "relative to CPP 1 (100%); ref [40]; cited from earlier work"}, "HeLa cells [5]": {"test_system": "HeLa cells", "settings": "Rho-labeled, relative to CPP 1 (100%), ref [40]; cited from earlier work"}, "HeLa cells [6]": {"test_system": "HeLa cells", "settings": "NF-labeled, relative to CPP 1 (100%), ref [40]; cited from earlier work"}, "HeLa cells [7]": {"test_system": "HeLa cells", "assay": "Cytosolic entry of R9^NF in presence of unlabeled CPP, flow cytometry", "format": "cell-based", "settings": "5 μM unlabeled CPP", "outline": "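HeLa cells seeded at 1.5 × 10^5 per well, grown overnight, then exposed to naphthofluorescein-labeled R9 with or without 5 μM unlabeled cyclic CPP for 2 h in culture medium. Cells were washed twice with DPBS, detached with 0.25% trypsin, pelleted at 250G for 5 min, washed, resuspended in DPBS and read by flow cytometry for cytosolic NF fluorescence.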"}, "HeLa cells [8]": {"test_system": "HeLa cells", "assay": "Cellular uptake of FITC-labeled peptides, flow cytometry", "format": "cell-based", "settings": "9 vs cFΦR4, 11 vs 6, 12 vs 7, 5 μM, 2 h", "outline": "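Peptides carried an extra lysine on the Gln side chain, FITC-labelled at that lysine. HeLa cells were seeded at 1.5 × 10^5 per well, grown overnight and given 5 μM peptide for 2 h in culture medium. Cells were DPBS-washed twice, trypsin-detached, pelleted at 250G for 5 min, washed and resuspended in DPBS. Flow cytometry used 488-nm excitation and the FITC channel.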"}, "[9]": {"settings": "mouse, in vivo"}, "HeLa cells [10]": {"test_system": "HeLa cells", "assay": "Uptake of Rho-labeled CPPs under ATP depletion or at 4 °C, flow cytometry", "format": "cell-based"}}, "note": "“And” between values parts separate entries of the source, which are not always exact repeats. Equal values may be shown once. Read-outs that look alike come from different tables or passages of the source. Marks after values point to notes of the source that are not given here. Non-standard residues stand in square brackets, D forms with d. Residues, ends and D or L forms follow the SMILES beside them. 2Nal = N[C@@H](Cc1ccc2ccccc2c1)C(=O)O", "data": [{"compound": "N=C(N)NCCC[C@@H]1NC(=O)[C@H](CCCNC(=N)N)NC(=O)[C@H](CCCNC(=N)N)NC(=O)[C@H](Cc2ccc3ccccc3c2)NC(=O)[C@H](Cc2ccccc2)NC(=O)[C@H](CCC(N)=O)NC(=O)[C@H](CCCNC(=N)N)NC1=O", "note": "[CPP 1, cyclo(FΦRRRRQ)] (cyclo(F[2Nal]RRRRQ))", "values": [{"measurement": "Apparent Endosomal Escape (γ, %)", "setting": "HeLa cells [1]", "value": 100, "unit": "%"}]}, {"compound": "RRRRRRRRR [R9, nonaarginine]", "values": [{"measurement": "Cytosolic Delivery Efficiency (%)", "setting": "[2]", "value": 4.4, "unit": "%"}, {"measurement": "Apparent Endosomal Escape (γ, %)", "setting": "HeLa cells [1]", "value": "40 ± 5", "unit": "%"}, {"measurement": "Calcein dye release from LUVs", "setting": "[3]", "value": 1, "unit": "%"}]}, {"compound": "Triton X-100", "values": [{"measurement": "Calcein dye release from LUVs", "setting": "[3]", "value": 100, "unit": "%"}]}, {"compound": "YGRKKRRQRRR [Tat]", "values": [{"measurement": "Apparent Endosomal Escape (γ, %)", "setting": "HeLa cells [4]", "value": "23 ± 4 ^b %"}, {"measurement": "Cytosolic Delivery Efficiency (%)", "setting": "[2]", "value": "2.0% and 2.0 ^c %"}, {"measurement": "Total Cellular Uptake (MFI^Rho, %)", "setting": "HeLa cells [5]", "value": "43 ± 3 ^b %"}, {"measurement": "Cytosolic Entry (MFI^NF, %)", "setting": "HeLa cells [6]", "value": "9.9 ± 1.7 ^b %"}]}, {"compound": "cyclo(FfΦRrRrQ) [CPP 12]", "values": [{"measurement": "Effect on the cytosolic entry of R9^NF", "setting": "HeLa cells [7]", "value": "minimal effect"}, {"measurement": "Endosomal escape efficiency, fold relative to cFΦR4", "setting": "HeLa cells [1]", "value": 4.0, "unit": "fold"}, {"measurement": "Apparent Endosomal Escape (γ, %)", "setting": "HeLa cells [1]", "value": "402 ± 48", "unit": "%"}]}, {"compound": "cyclo(fΦRrRrQ) [CPP 9]", "values": [{"measurement": "CPP activity (FITC uptake), fold more active than stereoisomer", "setting": "HeLa cells [8]", "value": 6, "unit": "fold"}, {"measurement": "Endosomal escape efficiency, fold relative to cFΦR4", "setting": "HeLa cells [1]", "value": 2.0, "unit": "fold"}, {"measurement": "Apparent Endosomal Escape (γ, %)", "setting": "HeLa cells [1]", "value": "202 ± 20", "unit": "%"}, {"measurement": "oral bioavailability", "setting": "[9]", "value": "demonstrated oral bioavailability"}, {"measurement": "Decrease of total cellular uptake efficiency by energy depletion", "setting": "HeLa cells [10]; ATP depletion with sodium azide and 2-deoxyglucose", "value": "~ 80%"}, {"measurement": "Reduction of cellular entry at 4 °C", "setting": "HeLa cells [10]; incubation at 4 °C", "value": "≥ 95", "unit": "%"}]}, {"compound": "penetratin", "values": [{"measurement": "Calcein dye release from LUVs", "setting": "[3]", "value": 23, "unit": "%"}]}]}
